pIC50: −log10 of the molar value. The source made the active and inactive calls. No cut-off for these calls is given here.
Experiments:
[1] = system: HeLa; experiment: Cytotoxicity against human HeLa cells; type: functional, cell-based
[2] = system: Radical scavenging activity; experiment: Antioxidant activity assessed as DPPH radical scavenging activity; type: functional
[3] = Antioxidant activity assessed as hydroxyl radical scavenging activity after 15 mins by spectrophotometric analysis; type: functional
[4] = Antioxidant activity assessed as EDTA equivalent of chelating effect after 10 mins by spectrophotometric analysis; type: functional
Procedure, shortened: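 Ferrous-ion chelation: compounds or EDTA standard added to 2 mmol/L FeCl2 solution, then 5 mmol/L ferrozine added to start reaction. Mixture shaken vigorously and left 10 min at room temperature. Absorbance read at 562 nm. Activity expressed as mg EDTA equivalent/g.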

[5] = system: AGS; experiment: Cytotoxicity against human AGS cells; type: functional, cell-based
[6] = target: Albumin (Bos taurus, UniProt P02769); experiment: Binding affinity to bovine serum albumin at 25 uM by fluorescence spectra analysis; type: ADME; settings: cattle, isolated protein
Sequence of Albumin (P02769 whole entry): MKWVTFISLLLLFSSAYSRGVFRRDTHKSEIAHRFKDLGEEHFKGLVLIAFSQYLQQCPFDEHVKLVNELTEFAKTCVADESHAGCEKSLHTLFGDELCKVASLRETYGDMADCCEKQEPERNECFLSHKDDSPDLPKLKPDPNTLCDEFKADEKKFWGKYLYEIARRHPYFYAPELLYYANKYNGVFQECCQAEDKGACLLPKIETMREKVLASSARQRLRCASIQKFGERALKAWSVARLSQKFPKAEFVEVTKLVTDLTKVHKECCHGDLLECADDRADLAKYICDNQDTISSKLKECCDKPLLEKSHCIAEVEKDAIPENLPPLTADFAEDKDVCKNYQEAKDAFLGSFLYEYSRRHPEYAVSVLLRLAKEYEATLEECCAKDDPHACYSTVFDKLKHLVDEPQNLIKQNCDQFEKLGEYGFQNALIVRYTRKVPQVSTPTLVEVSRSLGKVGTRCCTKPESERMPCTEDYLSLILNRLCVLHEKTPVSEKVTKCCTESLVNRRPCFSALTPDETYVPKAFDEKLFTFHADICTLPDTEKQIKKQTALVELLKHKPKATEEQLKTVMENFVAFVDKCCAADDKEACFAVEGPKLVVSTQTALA

[7] = Antioxidant activity assessed as superoxide radical scavenging activity by NBT reduction assay; type: functional
[8] = system: HCT-116; experiment: Cytotoxicity against human HCT116 cells; type: functional, cell-based
[9] = system: DNA; experiment: Displacement of ethidium bromide from calf thymus DNA by spectrometric analysis; type: nucleic-acid assay; settings: Bos taurus
Procedure, shortened: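 Competitive EtBr displacement from CT-DNA monitored by emission spectroscopy. Kq taken as slope of I0/I versus [Q]. Kapp obtained from KEB[EB] = Kapp[compound], using compound concentration giving 50% loss of EB fluorescence, KEB = 1.0 × 10^7 M−1, [EB] = 5 μM.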

[10] = Antioxidant activity assessed as trolox equivalents of ABTS radical scavenging activity after 30 mins by TEAC assay; type: functional
Procedure, shortened: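 ABTS (7 mM in water) was oxidized with 2.45 mM potassium persulfate (final) for 12–16 h in the dark at room temperature. The radical was diluted in ethanol to A734 0.700 ± 0.02 at 30 °C, then added to sample or Trolox standards (final 0–15 μM). A734 was read at 30 °C, 30 min after mixing. Results are given as μmol Trolox equivalent/g.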

[11] = system: DNA; experiment: Binding affinity to calf thymus DNA by absorption titration; settings: Bos taurus

Structure (SMILES)	pIC50 [2]	pIC50 [3]	Activity [6]	pIC50 [7]	Kapp [9] [×10⁵ /M]	Kq [9] [×10⁴ /M]	Kb [11] [×10⁴ /M]	Activity [1]	Activity [4] [mg/g]	Activity [5]	Activity [8]	Activity [10] [µmol/g]
C=CCC(CC=C)(CC=C)c1ccc(CCCCCCCCC)cc1O	4.83	4.51	Active	4.48	0.34	0.68	2.23	inactive	8.4	inactive	inactive	4020
CC(C)C[C@H](NC(=O)[C@@H](O)C[C@H](N)CN)C(N)=O	4.46	4.45	Active	4.46	0.13	0.26	2.36	inactive	11.9	inactive	inactive	4090

Stronger by pIC50 [2], values ahead:

pIC50 [2]	pIC50 [3]	Activity [6]	pIC50 [7]	Kapp [9] [×10⁵ /M]	Kq [9] [×10⁴ /M]	Kb [11] [×10⁴ /M]	Structure (SMILES)	Activity [1]	Activity [4] [mg/g]	Activity [5]	Activity [8]	Activity [10] [µmol/g]
5.33	4.71		5.33				C[C@@H]1O[C@@H](OC[C@H]2O[C@@H](Oc3c(-c4ccc(O)c(O)c4)oc4cc(O)cc(O)c4c3=O)[C@H](O)[C@@H](O)[C@@H]2O)[C@H](O)[C@H](O)[C@H]1O [RUTIN]		18.5			10100
5.08	4.59	Active	5.08	1.6	1.71	3.13	CC(C)(C)c1cc(CCC(=O)O)cc(C(C)(C)C)c1F	inactive	4.5	inactive	inactive	6740
5.35	4.94		5.07				Cc1cc(C(C)(C)C)c(O)c(C(C)(C)C)c1 [BUTYLATED HYDROXYTOLUENE]		15.4			6050
